Results reported in ChEMBL document CHEMBL4270576, “Discovery of a benzenesulfonamide-based dual inhibitor of microsomal prostaglandin E2 synthase-1 and 5-lipoxygenase that favorably modulates lipid mediator biosynthesis in inflammation” (Eur J Med Chem, 2018).

Assays:
[1] = target: T1, Polyunsaturated fatty acid lipoxygenase ALOX15 (Homo sapiens) (UniProt P16050); assay: Modulation of 15-LO-mediated 7-HDHA level in human M2 macrophages derived from IL4-polarized human monocyte derived macrophages at 3 uM preincubated for 15 mins followed by Escherichia coli (O6:K2:H1) challenge for 90 mins by LC-MS/MS analysis
T1 sequence (whole entry): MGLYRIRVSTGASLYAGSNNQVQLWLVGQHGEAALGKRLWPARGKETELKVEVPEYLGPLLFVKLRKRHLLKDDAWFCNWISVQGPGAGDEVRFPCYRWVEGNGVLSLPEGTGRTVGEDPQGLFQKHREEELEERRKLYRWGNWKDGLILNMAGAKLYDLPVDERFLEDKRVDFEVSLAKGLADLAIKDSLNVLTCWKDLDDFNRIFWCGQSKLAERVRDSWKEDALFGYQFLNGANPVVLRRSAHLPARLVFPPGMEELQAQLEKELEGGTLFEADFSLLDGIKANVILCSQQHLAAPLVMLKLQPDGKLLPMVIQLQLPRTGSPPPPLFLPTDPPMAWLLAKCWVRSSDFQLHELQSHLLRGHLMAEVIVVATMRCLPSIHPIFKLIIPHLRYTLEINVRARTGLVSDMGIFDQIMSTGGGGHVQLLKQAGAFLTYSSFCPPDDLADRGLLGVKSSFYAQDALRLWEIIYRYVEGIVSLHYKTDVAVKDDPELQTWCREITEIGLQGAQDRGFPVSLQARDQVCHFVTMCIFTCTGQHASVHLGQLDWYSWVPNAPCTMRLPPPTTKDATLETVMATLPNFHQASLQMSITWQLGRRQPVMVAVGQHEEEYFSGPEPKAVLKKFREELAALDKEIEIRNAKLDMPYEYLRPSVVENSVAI
How it was run: (§1)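 Monocytes differentiated 6 days with M-CSF (20 ng/ml), then polarized 48 h with IL-4 20 ng/ml (M2). Cells (2 × 10^6) in PBS/1 mM CaCl2 pre-incubated 15 min at 37 °C with 3 µM compound or 0.1% DMSO, then challenged with E. coli O6:K2:H1 (1:50) for 90 min. Lipid mediators extracted by SPE with deuterated internal standards and quantified by UPLC-MS/MS as % of vehicle.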

[2] = target: Cyclooxygenase (Homo sapiens, UniProt P35354+P23219); assay: Modulation of COX1/2-mediated PGF2a level in human M1 macrophages derived from LPS/IFNgamma-polarized human monocyte derived macrophages at 3 uM preincubated for 15 mins followed by Escherichia coli (O6:K2:H1) challenge for 90 mins by LC-MS/MS analysis; assay type: protein assay; conditions: 1.5 h
How it was run: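 Monocytes differentiated 6 days with GM-CSF (20 ng/ml) in RPMI/10% FCS, then polarized 48 h with LPS 100 ng/ml plus IFN-γ 20 ng/ml (M1). Cells (2 × 10^6) in PBS with 1 mM CaCl2 pre-incubated 15 min at 37 °C with 3 µM compound or 0.1% DMSO, then E. coli O6:K2:H1 (1:50) for 90 min. Methanol with deuterated standards added; SPE; UPLC-MS/MS; expressed as % of vehicle.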

[3] = target: T2, Polyunsaturated fatty acid lipoxygenase ALOX12 (Homo sapiens) (UniProt P18054); assay: Modulation of 12-LO-mediated 12-HEPE level in human M2 macrophages derived from IL4-polarized human monocyte derived macrophages at 3 uM preincubated for 15 mins followed by Escherichia coli (O6:K2:H1) challenge for 90 mins by LC-MS/MS analysis; how it was run: as §1
T2 sequence (whole entry): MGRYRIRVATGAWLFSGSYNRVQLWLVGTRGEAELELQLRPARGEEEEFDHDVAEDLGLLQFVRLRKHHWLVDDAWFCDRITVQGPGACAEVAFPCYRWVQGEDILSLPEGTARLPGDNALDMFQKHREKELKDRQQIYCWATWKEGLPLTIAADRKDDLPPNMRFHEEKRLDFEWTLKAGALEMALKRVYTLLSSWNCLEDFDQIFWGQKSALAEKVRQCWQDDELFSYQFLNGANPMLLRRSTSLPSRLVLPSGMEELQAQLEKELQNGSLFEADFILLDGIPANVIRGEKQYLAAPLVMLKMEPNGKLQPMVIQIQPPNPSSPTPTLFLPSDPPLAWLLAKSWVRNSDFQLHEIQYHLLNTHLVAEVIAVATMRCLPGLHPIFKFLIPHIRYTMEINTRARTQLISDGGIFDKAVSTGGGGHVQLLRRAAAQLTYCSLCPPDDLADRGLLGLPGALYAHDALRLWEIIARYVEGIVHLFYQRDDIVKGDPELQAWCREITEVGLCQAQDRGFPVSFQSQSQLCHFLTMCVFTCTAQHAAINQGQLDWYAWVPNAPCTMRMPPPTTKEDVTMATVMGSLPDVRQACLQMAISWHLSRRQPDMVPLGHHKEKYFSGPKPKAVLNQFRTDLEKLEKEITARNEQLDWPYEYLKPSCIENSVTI

[4] = target: T3, Prostaglandin E synthase (Homo sapiens, UniProt O14684); assay: Inhibition of mPGES-1 isolated from microsomes of interleukin-1 beta-stimulated human A549 cells using PGH2 as substrate preincubated for 15 mins followed by substrate addition measured after 1 min by RP-HPLC analysis
T3 sequence (O14684 whole entry): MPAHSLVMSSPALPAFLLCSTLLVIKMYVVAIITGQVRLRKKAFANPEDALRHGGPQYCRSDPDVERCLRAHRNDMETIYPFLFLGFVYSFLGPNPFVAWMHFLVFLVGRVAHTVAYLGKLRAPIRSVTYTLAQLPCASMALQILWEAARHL
How it was run: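 Microsomes from A549 cells treated with IL-1β (1 ng/ml, 72 h), diluted in 0.1 M potassium phosphate pH 7.4 with 2.5 mM glutathione. Pre-incubated 15 min with compound or DMSO, then 20 µM PGH2 (final) for 1 min at 4 °C. IC50 from 4-5 concentrations.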

Compound: O=C(O)c1ccc(N(Cc2cccc(OCc3ccccc3)c2)S(=O)(=O)c2ccc(-c3ccccc3)cc2)cc1
- Activity [1]: 107%
- Activity [2]: 142%
- Activity [3]: 140%
- IC50 [4]: 700 nM
